Reference: ChEMBL document CHEMBL1287651, “Synthesis and in vitro antibacterial activity of fluoroquinolone derivatives containing 3-(N'-alkoxycarbamimidoyl)-4-(alkoxyimino) pyrrolidines” (2010)
≈ marks a conversion by molar mass, not a printed value.

What was measured:
Type in all cases: functional
[1] = system: Klebsiella pneumoniae; test: Antibacterial activity against Klebsiella pneumoniae 09-22 after 18 to 24 hrs by twofold serial dilution method
Outline: (§1)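 MIC determined by the standard twofold serial dilution method on agar media, screening against Gram-positive and Gram-negative strains. Levofloxacin and gemifloxacin were run alongside as reference drugs.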

[2] = system: Enterococcus faecium; test: Antibacterial activity against Enterococcus faecium 08-2 after 18 to 24 hrs by twofold serial dilution method; outline: as §1
[3] = system: Staphylococcus epidermidis; test: Antibacterial activity against methicillin-resistant Staphylococcus epidermidis 09-3 after 18 to 24 hrs by twofold serial dilution method
Outline: (§2)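 Standard twofold serial agar dilution method on agar media for MIC determination. Screened against representative Gram-positive and Gram-negative strains. Levofloxacin and GMFX served as control drugs.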

[4] = system: Staphylococcus epidermidis; test: Antibacterial activity against methicillin-resistant Staphylococcus epidermidis 09-2 after 18 to 24 hrs by twofold serial dilution method; outline: as §2
[5] = system: Escherichia coli; test: Antibacterial activity against Escherichia coli ATCC 25922 after 18 to 24 hrs by twofold serial dilution method; outline: as §1
[6] = system: Pseudomonas aeruginosa; test: Antibacterial activity against Pseudomonas aeruginosa 09-33 after 18 to 24 hrs by twofold serial dilution method; outline: as §1
[7] = system: Staphylococcus epidermidis; test: Antibacterial activity against methicillin-resistant Staphylococcus epidermidis 09-4 after 18 to 24 hrs by twofold serial dilution method; outline: as §2
[8] = system: Pseudomonas aeruginosa; test: Antibacterial activity against Pseudomonas aeruginosa 09-32 after 18 to 24 hrs by twofold serial dilution method; outline: as §1
[9] = system: Staphylococcus aureus; test: Antibacterial activity against methicillin-sensitive Staphylococcus aureus 08-2 after 18 to 24 hrs by twofold serial dilution method; outline: as §2
[10] = system: Staphylococcus epidermidis; test: Antibacterial activity against methicillin-sensitive Staphylococcus epidermidis 09-6 after 18 to 24 hrs by twofold serial dilution method; outline: as §2
[11] = system: Staphylococcus epidermidis; test: Antibacterial activity against methicillin-sensitive Staphylococcus epidermidis 09-3 after 18 to 24 hrs by twofold serial dilution method; outline: as §2
[12] = system: Staphylococcus aureus; test: Antibacterial activity against methicillin-resistant Staphylococcus aureus 08-1 after 18 to 24 hrs by twofold serial dilution method; outline: as §2
[13] = system: Enterococcus faecalis; test: Antibacterial activity against Enterococcus faecalis 08-10 after 18 to 24 hrs by twofold serial dilution method; outline: as §1
[14] = system: Enterococcus faecium; test: Antibacterial activity against Enterococcus faecium 08-7 after 18 to 24 hrs by twofold serial dilution method; outline: as §1
[15] = system: Escherichia coli; test: Antibacterial activity against Escherichia coli 08-21 after 18 to 24 hrs by twofold serial dilution method; outline: as §1
[16] = system: Klebsiella pneumoniae; test: Antibacterial activity against Klebsiella pneumoniae 09-23 after 18 to 24 hrs by twofold serial dilution method; outline: as §1
[17] = system: Streptococcus pneumoniae; test: Antibacterial activity against Streptococcus pneumoniae 08-4 after 18 to 24 hrs by twofold serial dilution method; outline: as §1
[18] = system: Pseudomonas aeruginosa; test: Antibacterial activity against Pseudomonas aeruginosa 09-34 after 18 to 24 hrs by twofold serial dilution method; outline: as §1
[19] = system: Pseudomonas aeruginosa; test: Antibacterial activity against Pseudomonas aeruginosa ATCC 27853 after 18 to 24 hrs by twofold serial dilution method; outline: as §1
[20] = system: Klebsiella pneumoniae; test: Antibacterial activity against Klebsiella pneumoniae 09-21 after 18 to 24 hrs by twofold serial dilution method; outline: as §1
[21] = system: Escherichia coli; test: Antibacterial activity against Escherichia coli 08-22 after 18 to 24 hrs by twofold serial dilution method; outline: as §1
[22] = system: Pseudomonas aeruginosa; test: Antibacterial activity against Pseudomonas aeruginosa 09-35 after 18 to 24 hrs by twofold serial dilution method; outline: as §1
[23] = system: Staphylococcus aureus; test: Antibacterial activity against Staphylococcus aureus ATCC […] after 18 to 24 hrs by twofold serial dilution method; outline: as §1
[24] = system: Enterococcus faecalis; test: Antibacterial activity against Enterococcus faecalis 08-12 after 18 to 24 hrs by twofold serial dilution method; outline: as §1
[25] = system: Streptococcus pneumoniae; test: Antibacterial activity against Streptococcus pneumoniae 08-2 after 18 to 24 hrs by twofold serial dilution method; outline: as §1

| SMILES | MIC [1] | MIC [2] | MIC [3] | MIC [4] | MIC [5] | MIC [6] | MIC [7] | MIC [8] | MIC [9] | MIC [10] | MIC [11] | MIC [12] | MIC [13] | MIC [14] | MIC [15] | MIC [16] | MIC [17] | MIC [18] | MIC [19] | MIC [20] | further results |
| --- | --- | --- | --- | --- | --- | --- | --- | --- | --- | --- | --- | --- | --- | --- | --- | --- | --- | --- | --- | --- | --- |
| CO/N=C1\CN(c2nc3c(cc2F)c(=O)c(C(=O)O)cn3C2CC2)CC1CN (stereo not given) [GEMIFLOXACIN] | 8 µg/mL (≈ 20.5 µM) | 16 µg/mL (≈ 41.1 µM) | 0.06 µg/mL (≈ 0.154 µM) | 0.125 µg/mL (≈ 0.321 µM) | 4 µg/mL (≈ 10.3 µM) | 2 µg/mL (≈ 5.14 µM) | 0.06 µg/mL (≈ 0.154 µM) | 0.5 µg/mL (≈ 1.28 µM) | 0.125 µg/mL (≈ 0.321 µM) | 0.25 µg/mL (≈ 0.642 µM) | 0.125 µg/mL (≈ 0.321 µM) | 0.25 µg/mL (≈ 0.642 µM) | 16 µg/mL (≈ 41.1 µM) | 2 µg/mL (≈ 5.14 µM) | 16 µg/mL (≈ 41.1 µM) | 8 µg/mL (≈ 20.5 µM) | 0.25 µg/mL (≈ 0.642 µM) | 0.5 µg/mL (≈ 1.28 µM) | 2 µg/mL (≈ 5.14 µM) | 16 µg/mL (≈ 41.1 µM) | MIC [21]: 2 µg/mL (≈ 5.14 µM); MIC [22]: 0.5 µg/mL (≈ 1.28 µM); MIC [23]: 0.125 µg/mL (≈ 0.321 µM); MIC [24]: 16 µg/mL (≈ 41.1 µM); MIC [25]: 8 µg/mL (≈ 20.5 µM) |
| CCO/N=C(/N)C1CN(c2c(F)cc3c(=O)c(C(=O)O)cn(CC)c3c2F)C/C1=N\OC (stereo not given) | 1 µg/mL (≈ 2.22 µM) | > 128 µg/mL | 0.125 µg/mL (≈ 0.277 µM) | 0.5 µg/mL (≈ 1.11 µM) | > 128 µg/mL | > 128 µg/mL | 0.125 µg/mL (≈ 0.277 µM) | > 128 µg/mL | 0.25 µg/mL (≈ 0.554 µM) | 0.25 µg/mL (≈ 0.554 µM) | 0.25 µg/mL (≈ 0.554 µM) | 0.25 µg/mL (≈ 0.554 µM) | > 128 µg/mL | > 128 µg/mL | > 128 µg/mL | > 128 µg/mL | 0.5 µg/mL (≈ 1.11 µM) | > 128 µg/mL | > 128 µg/mL | > 128 µg/mL | MIC [21]: > 128 µg/mL; MIC [22]: > 128 µg/mL; MIC [23]: 0.125 µg/mL (≈ 0.277 µM); MIC [24]: > 128 µg/mL; MIC [25]: 16 µg/mL (≈ 35.4 µM) |
| CCO/N=C(/N)C1CN(c2c(F)cc3c(=O)c(C(=O)O)cn(CCF)c3c2F)C/C1=N\OC (stereo not given) | 2 µg/mL (≈ 4.26 µM) | > 128 µg/mL | 0.125 µg/mL (≈ 0.266 µM) | 0.25 µg/mL (≈ 0.533 µM) | > 128 µg/mL | > 128 µg/mL | 0.25 µg/mL (≈ 0.533 µM) | > 128 µg/mL | 0.25 µg/mL (≈ 0.533 µM) | 0.25 µg/mL (≈ 0.533 µM) | 0.5 µg/mL (≈ 1.07 µM) | 0.25 µg/mL (≈ 0.533 µM) | > 128 µg/mL | > 128 µg/mL | > 128 µg/mL | > 128 µg/mL | 1 µg/mL (≈ 2.13 µM) | > 128 µg/mL | > 128 µg/mL | > 128 µg/mL | MIC [21]: > 128 µg/mL; MIC [22]: > 128 µg/mL; MIC [23]: 0.25 µg/mL (≈ 0.533 µM); MIC [24]: > 128 µg/mL; MIC [25]: 8 µg/mL (≈ 17 µM) |
| CCO/N=C1\CN(c2nc3c(cc2F)c(=O)c(C(=O)O)cn3C2CC2)CC1/C(N)=N\OCC (stereo not given) | 128 µg/mL (≈ 278 µM) | > 128 µg/mL | 8 µg/mL (≈ 17.4 µM) | 8 µg/mL (≈ 17.4 µM) | 128 µg/mL (≈ 278 µM) | > 128 µg/mL | 32 µg/mL (≈ 69.5 µM) | > 128 µg/mL | 8 µg/mL (≈ 17.4 µM) | > 128 µg/mL | > 128 µg/mL | > 128 µg/mL | > 128 µg/mL | > 128 µg/mL | > 128 µg/mL | > 128 µg/mL | > 128 µg/mL | > 128 µg/mL | 128 µg/mL (≈ 278 µM) | > 128 µg/mL | MIC [21]: > 128 µg/mL; MIC [22]: > 128 µg/mL; MIC [23]: 2 µg/mL (≈ 4.34 µM); MIC [24]: > 128 µg/mL; MIC [25]: > 128 µg/mL |
